Source: ChEMBL document CHEMBL1144097, “Triterpene trimers from Maytenus scutioides: cycloaddition compounds?” (J Nat Prod, 1999)
Calls of active or inactive are those of the source.

How the values were obtained:
Staphylococcus aureus = experiment: Antibacterial activity against Staphylococcus aureus ATCC 6538 upto 40 ug/mL by disk diffusion test; format: functional, organism-based
How it was run: (§1)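 Agar disk diffusion test. Bacterial strains were maintained on Nutrient Agar and the Candida albicans yeast on Sabouraud Agar, both at 37 °C.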

Candida albicans = experiment: Antifungal activity against Candida albicans UBC 1 upto 40 ug/mL by disk diffusion test; format: functional, organism-based; how it was run: as §1
Bacillus pumilus = experiment: Antibacterial activity against Bacillus pumilus CECT 29 upto 40 ug/mL by disk diffusion test; format: functional, organism-based; how it was run: as §1
Pseudomonas aeruginosa = experiment: Antibacterial activity against Pseudomonas aeruginosa AK 958 upto 40 ug/mL by disk diffusion test; format: functional, organism-based; how it was run: as §1
Salmonella typhimurium = experiment: Antibacterial activity against Salmonella Typhimurium UBC 2 upto 40 ug/mL by disk diffusion test; format: functional, organism-based; details: Salmonella enterica subsp. enterica serovar Typhimurium; how it was run: as §1
Bacillus subtilis = experiment: Antibacterial activity against Bacillus subtilis CECT 39 upto 40 ug/mL by disk diffusion test; format: functional, organism-based; how it was run: as §1
Proteus mirabilis = experiment: Antibacterial activity against Proteus mirabilis CECT 170 upto 40 ug/mL by disk diffusion test; format: functional, organism-based; how it was run: as §1
Klebsiella pneumoniae = experiment: Antibacterial activity against Klebsiella pneumoniae CECT 367 upto 40 ug/mL by disk diffusion test; format: functional, organism-based; how it was run: as §1
HEp-2 = experiment: Cytotoxicity against human Hep2 cells upto 40 ug/mL by MTT reduction assay; format: functional, cell-based
How it was run: (§2)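 Cells were grown as monolayers in DMEM with 10% newborn calf serum and 1% penicillin-streptomycin mixture. They were kept at 37 °C, 5% CO2 and 90% humidity. Viability was read by colorimetric MTT reduction.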

Paenibacillus alvei = experiment: Antibacterial activity against Bacillus alvei CECT 2 upto 40 ug/mL by disk diffusion test; format: functional, organism-based; how it was run: as §1
Micrococcus luteus = experiment: Antibacterial activity against Micrococcus luteus CECT 241 upto 40 ug/mL by disk diffusion test; format: functional, organism-based; how it was run: as §1
[1] = system: Staphylococcus saprophyticus; experiment: Antibacterial activity against Staphylococcus saprophyticus CECT 235 upto 40 ug/mL by disk diffusion test; format: functional, organism-based; how it was run: as §1
Staphylococcus warneri = experiment: Antibacterial activity against Staphylococcus warneri CECT 236 upto 40 ug/mL by disk diffusion test; format: functional, organism-based; how it was run: as §1
Bacillus cereus = experiment: Antibacterial activity against Bacillus cereus CECT 496 upto 40 ug/mL by disk diffusion test; format: functional, organism-based; how it was run: as §1
Salmonella sp. = experiment: Antibacterial activity against Salmonella sp. CECT 456 upto 40 ug/mL by disk diffusion test; format: functional, organism-based; how it was run: as §1
Escherichia coli = experiment: Antibacterial activity against Escherichia coli CECT 99 upto 40 ug/mL by disk diffusion test; format: functional, organism-based; how it was run: as §1
[2] = system: Staphylococcus epidermidis; experiment: Antibacterial activity against Staphylococcus epidermidis CECT 232 upto 40 ug/mL by disk diffusion test; format: functional, organism-based; how it was run: as §1
Priestia megaterium = experiment: Antibacterial activity against Bacillus megaterium CECT 44 upto 40 ug/mL by disk diffusion test; format: functional, organism-based; how it was run: as §1
HeLa = experiment: Cytotoxicity against human HeLa cells upto 40 ug/mL by MTT reduction assay; format: functional, cell-based; how it was run: as §2
Hafnia alvei = experiment: Antibacterial activity against Enterobacter hafniae CECT 400 upto 40 ug/mL by disk diffusion test; format: functional, organism-based; how it was run: as §1
Staphylococcus = experiment: Antibacterial activity against Staphylococcus albus SAB C1 upto 40 ug/mL by disk diffusion test; format: functional, organism-based; how it was run: as §1

Measured: Activity

COC(=O)[C@]1(C)CC[C@]2(C)CC[C@]3(C)C4=CC=C5C(=CC(=O)[C@@]6(O)Oc7c(cc8c(c7C)[C@H]7Oc9c(cc%10c(c9C)CCC9[C@@]%10(C)CC[C@@]%10(C)[C@@H]%11C[C@](C)(C(=O)OC)CC[C@]%11(C)CC[C@]9%10C)O[C@H]7C7[C@@]8(C)CC[C@@]8(C)[C@@H]9C[C@](C)(C(=O)OC)CC[C@]9(C)CC[C@]78C)O[C@@]56C)[C@]4(C)CC[C@@]3(C)[C@@H]2C1 (stereo partly specified)
inactive: all assays above
